# ChEMBL document CHEMBL1914430, “Synthesis of some new 1,3,5-trisubstituted pyrazolines bearing benzene sulfonamide as anticancer and anti-inflammatory agents” (Bioorg Med Chem Lett, 2011)
# Experiments:
# Assay type in all cases: functional
# Rattus norvegicus = test: Antiinflammatory activity in Wistar rat assessed as inhibition of carrageenan-induced hind paw edema at 20 mg/kg, po administered 30 mins before carrageenan challenge measured after 3 hrs by plethysmometer
# How it was run: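 Wistar rats of either sex, 150–175 g, fasted 16 h, n = 6 per group. Compound given orally at 20 mg/kg as a suspension in 1% CMC in water (10 mL/kg); controls got vehicle only. After 30 min, 0.1 mL of 1% carrageenan in saline was injected subplantar into the left hind paw. Paw volume was measured by plethysmometer at 0, 3 and 5 h. Inhibition = (1 − Vt/Vc) × 100, reported as mean ± SEM.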
# CCRF-CEM = test: Anticancer activity against human CCRF-CEM cells after 48 hrs
# How it was run: (§1)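 NCI Drug Evaluation Branch 60-cell-line screen across leukemia, melanoma, lung, colon, CNS, ovarian, renal, prostate and breast panels. The incubation period is 48 h. Parameters are derived from dose–response data: GI50 is the concentration giving 50% decrease in net growth, TGI is total growth inhibition, and LC50 is net 50% loss of initial cells. Values beyond the tested range are reported as greater or less than the maximum or minimum concentration.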
# HL-60(TB) = test: Anticancer activity against human HL-60(TB) cells after 48 hrs; conditions: HL-60, 48 h
# How it was run: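 NCI 60-cell-line panel protocol: cells exposed to compound for 48 h. Initial one-dose screen at 10⁻⁵ M. GI50 = concentration giving 50% decrease in net cell growth. TGI = concentration giving total growth inhibition. LC50 = concentration giving net 50% loss of initial cells at the end of incubation. A value not reached or exceeded is reported as greater or less than the highest or lowest concentration tested.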
# K562 = test: Anticancer activity against human K562 cells after 48 hrs; conditions: K562, 48 h; how it was run: as §1
# RPMI-8226 = test: Anticancer activity against human RPMI8226 cells after 48 hrs; conditions: RPMI-8226, 48 h
# How it was run: (§2)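 NCI 60-line panel protocol with a 48 h incubation. Per line: GI50 = concentration giving 50% decrease in net cell growth; TGI = total growth inhibition; LC50 = net 50% loss of initial cells. When the level was not reached or was exceeded, the value is given as greater or less than the highest or lowest concentration tested.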
# A549 = test: Anticancer activity against human A549 cells after 48 hrs; conditions: A549, 48 h; how it was run: as §1
# EKVX = test: Anticancer activity against human EKVX cells after 48 hrs; how it was run: as §1
# NCI-H226 = test: Anticancer activity against human NCI-H226 cells after 48 hrs; conditions: NCI-H226, 48 h; how it was run: as §2
# NCI-H23 = test: Anticancer activity against human NCI-H23 cells after 48 hrs; conditions: NCI-H23, 48 h; how it was run: as §2
# COLO 205 = test: Anticancer activity against human COLO205 cells after 48 hrs; conditions: COLO 205, 48 h; how it was run: as §1
# HCC 2998 = test: Anticancer activity against human HCC2998 cells after 48 hrs; conditions: HCC 2998, 48 h; how it was run: as §1
# HCT-116 = test: Anticancer activity against human HCT116 cells after 48 hrs; conditions: HCT-116, 48 h; how it was run: as §1
# HT-29 = test: Anticancer activity against human HT-29 cells after 48 hrs; conditions: HT-29, 48 h; how it was run: as §1
# SNB-75 = test: Anticancer activity against human SNB75 cells after 48 hrs; conditions: SNB-75, 48 h; how it was run: as §2
# U-251 = test: Anticancer activity against human U251 cells after 48 hrs; conditions: U-251, 48 h
# How it was run: (§3)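 NCI ~60 human tumour cell line panel with a 48 h incubation. GI50 is the concentration giving a 50% fall in net growth, TGI gives total growth inhibition, and LC50 gives a net 50% loss of initial cells. An effect not reached or exceeded is reported as greater or less than the highest or lowest concentration tested.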
# Malme-3M = test: Anticancer activity against human MALME-3M cells after 48 hrs; how it was run: as §1
# M14 = test: Anticancer activity against human M14 cells after 48 hrs; conditions: M14, 48 h; how it was run: as §1
# SK-MEL-2 = test: Anticancer activity against human SK-MEL-2 cells after 48 hrs; conditions: SK-MEL-2, 48 h; how it was run: as §2
# SK-MEL-5 = test: Anticancer activity against human SK-MEL-5 cells after 48 hrs; conditions: SK-MEL-5, 48 h; how it was run: as §2
# OVCAR-3 = test: Anticancer activity against human OVCAR3 cells after 48 hrs; conditions: OVCAR-3, 48 h; how it was run: as §2
# OVCAR-5 = test: Anticancer activity against human OVCAR5 cells after 48 hrs; conditions: OVCAR-5, 48 h; how it was run: as §2
# OVCAR-8 = test: Anticancer activity against human OVCAR8 cells after 48 hrs; conditions: OVCAR-8, 48 h; how it was run: as §2
# 786-0 = test: Anticancer activity against human 786-0 cells after 48 hrs; conditions: 786-0, 48 h; how it was run: as §1
# A498 = test: Anticancer activity against human A498 cells after 48 hrs; conditions: A498, 48 h; how it was run: as §1
# UO-31 = test: Anticancer activity against human UO31 cells after 48 hrs; conditions: UO-31, 48 h; how it was run: as §3
# [1] = Anticancer activity against human Hs 578T cells after 48 hrs; how it was run: as §1
# MDA-MB-468 = test: Anticancer activity against human MDA-MB-468 cells after 48 hrs; conditions: MDA-MB-468, 48 h; how it was run: as §1
# [2] = read-out: LC50 (the source's name)
smiles,measurement,setting,value
COc1ccc(C2CC(c3cc(Cl)c(C)cc3O)=NN2c2ccc(S(N)(=O)=O)cc2)cc1OC (configuration not stated),inhibition in vivo at 20 mg/kg,Rattus norvegicus,60.5%
same,GI50,CCRF-CEM,5.35 µM
same,LC50 (concentration causing net 50% loss of initial cells),CCRF-CEM,> 100 µM
same,TGI,CCRF-CEM,> 100 µM
same,GI50,HL-60(TB),3.42 µM
same,LC50,HL-60(TB),> 100 µM
same,TGI,HL-60(TB),100 µM
same,GI50,K562,3.18 µM
same,LC50 (concentration killing 50% of initial cells),K562,> 100 µM
same,GI50,RPMI-8226,4.1 µM
same,LC50 (concentration for net 50% loss of initial cells),RPMI-8226,> 100 µM
same,TGI,RPMI-8226,100 µM
same,GI50,A549,3.54 µM
same,LC50 (net 50% loss of initial cells),A549,> 100 µM
same,TGI,A549,19.7 µM
same,GI50,EKVX,4.15 µM
same,TGI,EKVX,100 µM
same,CC50,EKVX; [2],> 100 µM
same,GI50,NCI-H226,5.62 µM
same,TGI,NCI-H226,23.1 µM
same,CC50,NCI-H226; [2],86.4 µM
same,GI50,NCI-H23,3.11 µM
same,LC50 (concentration killing 50% of initial cells),NCI-H23,> 100 µM
same,TGI,NCI-H23,13.6 µM
same,GI50,COLO 205,1.93 µM
same,LC50 (concentration giving net 50% loss of initial cells),COLO 205,6.02 µM
same,TGI,COLO 205,3.41 µM
same,GI50,HCC 2998,2.72 µM
same,LC50 (net 50% loss of initial cells),HCC 2998,27.4 µM
same,TGI,HCC 2998,7.25 µM
same,GI50,HCT-116,1.72 µM
same,TGI,HCT-116,4.36 µM
same,CC50,HCT-116; [2],12.4 µM
same,GI50,HT-29,2.24 µM
same,TGI,HT-29,6.48 µM
same,CC50,HT-29; [2],36.9 µM
same,GI50,SNB-75,2.7 µM
same,TGI,SNB-75,97.2 µM
same,CC50,SNB-75; [2],> 100 µM
same,GI50,U-251,3.71 µM
same,TGI,U-251,14 µM
same,CC50,U-251; [2],48.2 µM
same,GI50,Malme-3M,3.65 µM
same,TGI,Malme-3M,24.6 µM
same,CC50,Malme-3M; [2],> 100 µM
same,GI50,M14,2.61 µM
same,TGI,M14,7.26 µM
same,CC50,M14; [2],38.3 µM
same,GI50,SK-MEL-2,5.87 µM
same,LC50,SK-MEL-2,> 100 µM
same,TGI,SK-MEL-2,32.7 µM
same,GI50,SK-MEL-5,4.28 µM
same,LC50,SK-MEL-5,39.7 µM
same,TGI,SK-MEL-5,15.2 µM
same,GI50,OVCAR-3,3.37 µM
same,LC50 (concentration giving 50% net loss of initial cells),OVCAR-3,77.5 µM
same,TGI,OVCAR-3,9.8 µM
same,GI50,OVCAR-5,2.25 µM
same,LC50,OVCAR-5,27.8 µM
same,TGI,OVCAR-5,6.36 µM
same,GI50,OVCAR-8,3.39 µM
same,TGI,OVCAR-8,17.9 µM
same,CC50,OVCAR-8; [2],> 100 µM
same,GI50,786-0,2.37 µM
same,TGI,786-0,5.04 µM
same,CC50,786-0; [2],> 100 µM
same,GI50,A498,3.98 µM
same,TGI,A498,24.7 µM
same,CC50,A498; [2],> 100 µM
same,GI50,UO-31,3.3 µM
same,CC50,UO-31; [2],> 100 µM
same,GI50,[1],3.29 µM
same,TGI,[1],34.3 µM
same,CC50,[1]; [2],> 100 µM
same,GI50,MDA-MB-468,2.58 µM
same,TGI,MDA-MB-468,9.51 µM
same,CC50,MDA-MB-468; [2],> 100 µM
